The values that follow come from PubChem BioAssay AID638 (SRMLSC, 2007).

Structures are written as SMILES. In all, about 1,300 compounds went through this assay and about 65 (5%) were called active.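 Rule for the calls: active = growth inhibition reaching a set limit at one or more tested doses; inactive = the rest.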 For the sample, actives were picked, then their nearest neighbours and some compounds at random. Entries with a potency or affinity are not part of this list.

This experiment in a line: growth inhibition of wild-type E. coli, dose response, BW25113 wild type, OD615 (AID 638). The note with it: at 100 µM (top of the series). A digest of the protocol: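 assay system = wild-type Escherichia coli strain BW25113 growth | medium = Kanamycin-supplemented LB broth | measured by = optical density (absorbance) at 615 nm | timing = bacterial exposure to compound 20 h at 37 °C | doses = compound concentration series | measure = IC50 from 4-parameter logistic, bounds fixed 0–100% | controls = chloramphenicol 30 µM control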
On to `Clc1ccc(COC(Cn2ccnc2)c2ccc(Cl)cc2Cl)c(Cl)c1` (stereo not given), for which the growth inhibition was 10.9% (active).
Take `Clc1ccc(COC(Cn2ccnc2)c2ccc(Cl)cc2Cl)cc1` (stereo not given): the growth inhibition is 4.14% (inactive).
On to `CCC(=Nc1ccc(OC)cc1OC)c1c(O)n(C2CCCCC2)c(=O)[nH]c1=O`, for which the growth inhibition was -2.11% (inactive).
As for `Cc1nn(-c2ccccc2)c(Cl)c1C1C(C#N)=C(N)Oc2c1c(=O)oc1ccccc21` (stereo not given), the growth inhibition is 3.35% (inactive).
Consider `CN(C)C1(c2nnnn2CCOC(=O)Nc2ccc(Cl)cc2)CCCCC1`, for which the growth inhibition was 4.48% (inactive).
